Source: ChEMBL document CHEMBL4371029, “Design, synthesis and evaluation of N2,N4-diaminoquinazoline based inhibitors of phosphodiesterase type 5” (Bioorg Med Chem Lett, 2019)
pEC50, pIC50: −log10 of the molar value. Converted amounts (≈) assume the structure as drawn.

Columns and labels:
[1] = biological target: cGMP-specific 3',5'-cyclic phosphodiesterase (Rattus norvegicus, UniProt O54735); experiment: Inhibition of rat lung PDE5 using [3H]cGMP as substrate measured after 10 mins by scintillation counting method
[2] = Inhibition of histone activated chicken PDE6 using [3H]cGMP as substrate measured after 10 mins by scintillation counting method; parameters: species or system Gallus gallus
Procedure, shortened: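 Radioactive enzyme assay adapted from Sonnenburg et al. IC50 is the concentration giving 50% enzyme inhibition. Percent inhibition at the highest concentration tested is also recorded.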

Artery = experiment: Vasorelaxant activity in Wistar rat endothelium intact pulmonary artery rings assessed as inhibition of phenylephrine-induced contraction; format: functional, tissue-based
[3] = Selectivity index, ratio of IC50 for histone activated chicken PDE6 to IC50 for rat lung PDE5
[4] = Equilibrium solubility of the compound in pH 7.4 phosphate buffer saline at 1 mg sonicated for 1 hr followed by 6 hrs incubation by shake flask method; format: physicochemical; conditions: phosphate buffered saline
[5] = Selectivity index, ratio of IC50 for human A549 cells to IC50 for rat lung PDE5
A549 = experiment: Cytotoxicity against human A549 cells after 72 hrs by MTT assay; format: cell-based; conditions: A549, 72 h
Procedure, shortened: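 A549 adenocarcinomic human alveolar basal epithelial cells (ATCC CCL-185). Viability read by MTT; result expressed as IC50.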

| SMILES | pIC50 [1] | pIC50 [2] | pEC50 (Artery) | Ratio IC50 [3] | solubility thermodynamic at 6 h [4] [µM] | Ratio IC50 [5] | pIC50 (A549) |
| --- | --- | --- | --- | --- | --- | --- | --- |
| c1ccc(Nc2nc(NCc3cccs3)c3ccccc3n2)cc1 | 5.84 |  |  |  |  |  |  |
| COc1cc2nc(Nc3cccc(S(N)(=O)=O)c3)nc(NCc3ccco3)c2cc1OC | 6.55 |  |  |  |  |  |  |
| NS(=O)(=O)c1ccc(Nc2nc(NCc3cccs3)c3ccccc3n2)cc1 | 6.65 |  |  |  |  |  |  |
| NC(=O)c1cccc(Nc2nc(NCc3cccs3)c3ccccc3n2)c1 | 6.54 |  |  |  |  |  |  |
| CCCc1nn(C)c2c(=O)[nH]c(-c3cc(S(=O)(=O)N4CCN(C)CC4)ccc3OCC)nc12 |  | 7.89 | 6.85 |  |  |  |  |
| O=C(Nc1ccccc1)Nc1ccc(Nc2nc(NCc3cccs3)c3ccccc3n2)cc1 | 6.11 |  |  |  |  |  |  |
| NC(=O)c1ccc(Nc2nc(NCc3cccs3)c3ccccc3n2)cc1 | 6.75 |  |  |  |  |  |  |
| COc1cc2nc(Nc3cccc(S(N)(=O)=O)c3)nc(NCc3cccs3)c2cc1OC | 6.26 |  |  |  |  |  |  |
| NS(=O)(=O)c1ccc(Nc2nc(NCc3ccccc3)c3ccccc3n2)cc1 | 6.02 |  |  |  |  |  |  |
| c1ccc(CNc2nc(Nc3ccccc3)nc3ccccc23)cc1 | 5.86 | 6.05 |  | 0.65 | 410 (≈ 134 µg/mL) | 9 | 4.91 |
| COc1cc2nc(Nc3cccc(S(N)(=O)=O)c3)nc(NCc3ccccc3)c2cc1OC | 6.66 |  |  |  |  |  |  |
| NS(=O)(=O)c1cccc(Nc2nc(NCc3ccccc3)c3ccccc3n2)c1 | 7.14 | 6.48 | 5.79 | 4.61 | 1370 (≈ 556 µg/mL) | 155 | 4.95 |
| c1ccc(CNc2nc(Nc3ccc(N4CCOCC4)cc3)nc3ccccc23)cc1 | 6.28 | 6.35 |  | 0.86 | 600 (≈ 247 µg/mL) | 23 | 4.92 |
| Cc1cc(Nc2nc(Nc3cccc(S(N)(=O)=O)c3)nc3ccccc23)n[nH]1 | 5.43 |  |  |  |  |  |  |
| Clc1cnc(Nc2ccccc2)nc1NCc1ccccc1 | < 5.00 | 4.47 |  |  |  |  |  |

Continued, in another order:

| pIC50 [1] | pIC50 [2] | pEC50 (Artery) | Ratio IC50 [3] | solubility thermodynamic at 6 h [4] [µM] | SMILES | Ratio IC50 [5] | pIC50 (A549) |
| --- | --- | --- | --- | --- | --- | --- | --- |
| 6.29 | 6.21 |  | 1.19 | 480 (≈ 200 µg/mL) | c1csc(CNc2nc(Nc3ccc(N4CCOCC4)cc3)nc3ccccc23)c1 | 22 | 4.94 |
| 6.94 | 6.72 |  | 1.64 | 380 (≈ 150 µg/mL) | NS(=O)(=O)c1cccc(Nc2nc(NCc3ccco3)c3ccccc3n2)c1 | 232 | 4.57 |
| 6.35 |  |  |  |  | COc1cccc(CNc2nc(Nc3cccc(S(N)(=O)=O)c3)nc3cc(OC)c(OC)cc23)c1 |  |  |
| 6.46 |  |  |  |  | COc1cccc(CNc2nc(Nc3cccc(S(N)(=O)=O)c3)nc3ccccc23)c1 |  |  |
| 7.05 | 6.44 | 5.64 | 4.04 | 340 (≈ 140 µg/mL) | NS(=O)(=O)c1cccc(Nc2nc(NCc3cccs3)c3ccccc3n2)c1 | 169 | 4.82 |
| 5.90 |  |  |  |  | CN(C)S(=O)(=O)c1ccc(Nc2nc(NCc3ccccc3)c3ccccc3n2)cc1 |  |  |
